The nature of series [1]: Cytotoxicity against human MT4 cells assessed as reduction in cell viability by MTT assay. The format is cell-based. The method in brief:
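MT-4 cell viability was measured by MTT reduction, run in parallel with the antiviral assay using 5-fold serial compound dilutions. CC50 is the concentration reducing viability by 50%.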
(Tetrazolium dyes change colour on reduction, which living cells bring about.)

For series [2], the target named is T1, Human immunodeficiency virus type 1 integrase (Human immunodeficiency virus 1, UniProt Q7ZJM1). The series can be described thus: Inhibition of HIV1 integrase using 3'-biotin-labelled and 5'-digoxigenin-labelled oligonucleotide substrate incubated for 1 hr by ELISA. The method in brief: (§1)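 ELISA with a 3'-biotin oligo and a 5'-digoxigenin partner oligo. Overall assay uses the full complementary oligo; strand transfer uses a precleaved oligo lacking the 3'-GT. Integrase at 160 nM final, annealed oligos 7 nM, in 10 mM MgCl2, 5 mM DTT, 20 mM HEPES pH 7.5, 0.5% PEG, 15% DMSO. Run 1 h at 37 °C, products denatured with NaOH, detected on avidin plates.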
T1 sequence (Q7ZJM1 whole entry): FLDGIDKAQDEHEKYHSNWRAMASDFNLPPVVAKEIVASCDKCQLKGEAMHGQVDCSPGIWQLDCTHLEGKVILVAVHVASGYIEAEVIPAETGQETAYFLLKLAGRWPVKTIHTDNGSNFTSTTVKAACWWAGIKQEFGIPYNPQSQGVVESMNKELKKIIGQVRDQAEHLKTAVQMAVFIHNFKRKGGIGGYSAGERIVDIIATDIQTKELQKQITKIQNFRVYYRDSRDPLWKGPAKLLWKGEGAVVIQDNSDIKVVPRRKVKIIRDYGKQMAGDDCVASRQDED
(In general: In an ELISA, binding on a coated surface is turned into a signal by an enzyme label.)

Series [3] concerns the target T1, Human immunodeficiency virus type 1 integrase. The series can be described thus: Inhibition of HIV1 integrase strand transfer activity using 5'[digoxigenin]-GACCCTTTTAGTCAGTGTGGAAAATCTCTAGCA-3' as substrate incubated for 1 hr by ELISA. Put shortly:
as §1

Series [4] deals with Human immunodeficiency virus 1. The series can be described thus: Antiviral activity against HIV1 3B infected in human MT4 cells assessed as reduction in virus-induced cytopathic effect by MTT assay. The format is functional, organism-based. The conditions noted are these: Human immunodeficiency virus 1, 3B. Put shortly:
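MT-4 cells infected with 100-300 CCID50 of HIV-1 IIIB, in the presence of 5-fold serial dilutions of compound. Cytopathic effect read by MTT reduction to formazan, measured spectrophotometrically. EC50 is the concentration giving 50% protection against virus-induced CPE.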
Background: Cytopathic effects are the visible damage that an infection or toxin causes in cultured cells.

Series [5] in a line: Therapeutic index, ratio of CC50 for human MT4 cells to EC50 for HIV1 3B infected in human MT4 cells. It counts as cell-based. Particulars: read-out: Ratio CC50/EC50. Put shortly: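 Ratio of CC50 to EC50. Both were determined in parallel by MTT in MT-4 cells, with the EC50 measured against HIV-1 IIIB cytopathic effect.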
The subject of series [6] is Human immunodeficiency virus 1. The series can be described thus: Antiviral activity against HIV1 3B infected in human MT4 cells at 50 to 100 times antiviral EC50 added 1 to 25 hrs post infection assessed as time required for loss of inhibition of viral replication measured at 30 hrs post infection by p24 ELISA method. It counts as functional.
Series [7] in a line: Inhibition of recombinant HIV1 reverse transcriptase RNase H activity using calf thymus ssDNA-[3H]-RNA as template/primer incubated for 10 mins. Details: species or system Human immunodeficiency virus 1. The method in brief:
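Recombinant HIV-1 RT (4.5 pmol) preincubated with compound 10 min at 37 °C. Then reacted 10 min at 37 °C with [3H]-RNA/calf thymus DNA hybrid (20,000 cpm) in 50 mM Tris-HCl pH 8.0, 10 mM DTT, 6 mM MgCl2, 80 mM KCl. Stopped with cold TCA/pyrophosphate; released radioactivity taken by subtraction from undigested control.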

The structures appear in SMILES notation. pEC50, pIC50: −log10 of the molar value. Bounds are passed on as bounds.

Take `CC(C)NC(=O)C1C(=O)N(O)C(=O)c2ccccc21` (stereo not given): in series [1], the CC50 is 162 µM. In addition, the pIC50 in series [2] is 5.35; in series [3], 5.30. The pEC50 in series [4] was 4.52. In series [5], the selectivity ratio was determined as 5.4.
`Cc1cn([C@H]2C[C@H](N=[N+]=[N-])[C@@H](CO)O2)c(=O)[nH]c1=O` [ZIDOVUDINE]: the Time in series [6] was 4 h.
On to `O=C(NC1CC1)C1C(=O)N(O)C(=O)c2ccccc21` (stereo not given), for which the CC50 in series [1] was over 250 µM. Besides, the pIC50 is 5.67 in series [2] and 5.40 in series [3]. In addition, the pEC50 in series [4] was 4.37. Besides, the selectivity ratio in series [5] is over 6.
Take `CC(C)(C)NC(=O)C1C(=O)N(O)C(=O)c2ccccc21` (stereo not given): the CC50 in series [1] is 142 µM. Also, the pIC50 in series [2] and in series [3] was 5.35 throughout. The pEC50 in series [4] is under 3.85.
Turning to `CC(C)c1nc(CN(C)C(=O)N[C@H](C(=O)N[C@@H](Cc2ccccc2)C[C@H](O)[C@H](Cc2ccccc2)NC(=O)OCc2cncs2)C(C)C)cs1` [RITONAVIR], the Time in series [6] is 25 h.
On to `CCCCNC(=O)C1C(=O)N(O)C(=O)c2ccccc21` (stereo not given), for which the figures for the pIC50 in series [7], in series [2] and in series [3] were 4.82, 6.18 and 6.32, respectively. The CC50 in series [1] came out at 128 µM. In addition, in series [4], the pEC50 is 5.04. The selectivity ratio in series [5] was determined as 14.
In the case of `CCCCCNC(=O)C1C(=O)N(O)C(=O)c2ccccc21` (stereo not given), in series [1], the CC50 was 130 µM. For the same compound, the pIC50 is 6.19 in series [2] and 6.28 in series [3]. The pEC50 in series [4] was 4.97. Also, the selectivity ratio in series [5] is 12.1.
The corresponding values for `CCCCCCCCNC(=O)C1C(=O)N(O)C(=O)c2ccccc21` (stereo not given) are 98.5 µM, 5.04, 5.04, 4.55 and 3.5.
On to `CCCCN(C)C(=O)C1C(=O)N(O)C(=O)c2ccccc21` (stereo not given), for which the CC50 in series [1] stood at 63.8 µM. Further, the pIC50 in series [2] and in series [3] was 5.06 in each case. Besides, the pEC50 in series [4] was under 4.20.
Take `CCCNC(=O)C1C(=O)N(O)C(=O)c2ccccc21` (stereo not given): in series [1], the CC50 came to 131 µM. Besides, the figures for the pIC50 in series [2] and in series [3] were 5.74 and 5.70, respectively. For the same compound, the pEC50 in series [4] was 4.55. Moreover, the selectivity ratio in series [5] was found to be 4.7.
With `O=C(C1C(=O)N(O)C(=O)c2ccccc21)N1CCCCC1` (stereo not given), in series [1], the CC50 was determined as 120 µM. For the same compound, the figures for the pIC50 in series [2] and in series [3] were 5.09 and 5.04, respectively. Further, the pEC50 in series [4] is under 3.92.
For `O=C(NC1CCCCC1)C1C(=O)N(O)C(=O)c2ccccc21` (stereo not given), the CC50 in series [1] is over 250 µM. Besides, the pIC50 in series [2] is 6.15; in series [3], 5.47. Further, the negative-log EC50 (pEC50) in series [4] is 4.10. Moreover, the selectivity ratio in series [5] was over 3.
For `CCCCCCCNC(=O)C1C(=O)N(O)C(=O)c2ccccc21` (stereo not given), the figures for the pIC50 in series [7], in series [2] and in series [3] were 4.63, 6.07 and 5.98, respectively. The CC50 in series [1] came out at 110 µM. In addition, in series [4], the pEC50 is 4.49. Also, the selectivity ratio in series [5] was found to be 3.4.
In the case of `CCCCCCCCCNC(=O)C1C(=O)N(O)C(=O)c2ccccc21` (stereo not given), the CC50 in series [1] was determined as 88.5 µM. In addition, the pIC50 in series [2] and in series [3] was 5.18 each time. In addition, the pEC50 in series [4] was 4.54. Also, in series [5], the selectivity ratio is 3.
Consider `O=C(NC1CCCC1)C1C(=O)N(O)C(=O)c2ccccc21` (stereo not given), for which the CC50 in series [1] was over 250 µM. In addition, the results for the negative-log IC50 (pIC50) in series [2] and in series [3] were 5.87 and 5.44, respectively. For the same compound, the pEC50 in series [4] was 4.21. In series [5], the selectivity ratio was over 4.
For `CCN(CC)C(=O)C1C(=O)N(O)C(=O)c2ccccc21` (stereo not given), in series [1], the CC50 stood at 28 µM. The pIC50 was 3.91 in series [2] and 3.69 in series [3]. Moreover, the pEC50 in series [4] was under 4.55.

By CC50 is commonly meant the concentration giving 50% cytotoxicity. What is called pIC50 is the negative decadic logarithm of the IC50, by convention in mol/L. Broadly, the pEC50 is the negative decadic logarithm of the EC50, by convention in mol/L.

The values are drawn from ChEMBL document CHEMBL3804820, “2-hydroxyisoquinoline-1,3(2H,4H)-diones (HIDs) as human immunodeficiency virus type 1 integrase inhibitors: Influence of the alkylcarboxamide substitution of position 4” (Eur J Med Chem, 2016).
